Data set [1] has as its target T1, Histone acetyltransferase RTT109 (Saccharomyces cerevisiae (strain ATCC 204508 / S288c) (Baker's yeast)) (UniProt Q07794).
T1 sequence (whole entry): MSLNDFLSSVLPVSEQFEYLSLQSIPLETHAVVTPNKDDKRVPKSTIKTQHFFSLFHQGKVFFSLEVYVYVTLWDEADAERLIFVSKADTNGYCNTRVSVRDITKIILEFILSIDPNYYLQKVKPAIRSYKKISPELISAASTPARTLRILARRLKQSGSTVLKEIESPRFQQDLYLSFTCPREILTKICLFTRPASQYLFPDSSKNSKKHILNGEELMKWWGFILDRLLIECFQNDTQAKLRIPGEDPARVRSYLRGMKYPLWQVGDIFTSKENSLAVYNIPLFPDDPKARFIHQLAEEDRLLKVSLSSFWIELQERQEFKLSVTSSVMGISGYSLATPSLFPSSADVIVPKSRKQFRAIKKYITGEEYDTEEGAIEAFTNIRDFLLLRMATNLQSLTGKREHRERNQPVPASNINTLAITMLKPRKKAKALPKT
Briefly: Inhibition of Vps75-stimulated recombinant Saccharomyces cerevisiae histone acetyltransferase Rtt109 assessed as H3K27 acetylated product at […] after 45 mins by Slot bolt inhibiton assay.

A short description of data set [2]: Fluorescence quenching assessed as fluorescence signal reduction at 10 uM after 10 mins. The data set is classed as physicochemical. The procedure, abridged: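 CPM (20 μM final) and CoA (5 μM final) reacted to completion in assay buffer (stable plateau, usually ~5 min); adduct solution added to wells preplated with compound; shaken 5 min, equilibrated 5 min at room temperature; fluorescence intensity read as percent signal reduction versus DMSO controls. Flagged as quencher at >20% signal reduction at 10 μM final compound.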

Data set [3] is described as follows: Fluorescence quenching in HTS buffer with […] CoA assessed as fluorescence signal reduction at 10 uM after 10 mins. Format: physicochemical.
The target of data set [4] is T1, Histone acetyltransferase RTT109 (Saccharomyces cerevisiae (strain ATCC 204508 / S288c) (Baker's yeast)). Nature of the data set: Inhibition of Vps75-stimulated recombinant Saccharomyces cerevisiae histone acetyltransferase Rtt109 assessed as H3K56 acetylated product at […] after 45 mins by Slot bolt inhibiton assay.
Data set [5] in a line: Fluorescence quenching in HTS buffer with 20 uM 7-diethylamino-3-(4'-maleimidyl-phenyl)-4-methylcoumarin assessed as fluorescence signal reduction at 10 uM after 10 mins. Format: physicochemical.
A short description of data set [6]: Fluorescence quenching in HTS buffer assessed as fluorescence signal reduction at 10 uM after 10 mins. The data set is classed as physicochemical.

Activity data for 26 molecules are collected here from ChEMBL document CHEMBL3414544, “PAINS in the assay: chemical mechanisms of assay interference and promiscuous enzymatic inhibition observed during a sulfhydryl-scavenging HTS” (J Med Chem, 2015).

Activity calls are given as the source filed them.

As to `O=c1[nH]c(Sc2c([N+](=O)[O-])cc(Br)c3nsnc23)nc2ccccc12`, the result in data set [1] and in data set [4] was Active. Also, the Activity entry in data set [2], in data set [3], in data set [5] and in data set [6] was “Not Active” each time.
Take `Cc1cc(C)c(S(=O)(=O)Nc2cc(Br)c(O)c3ccccc23)c(C)c1`: the result in data set [1] and in data set [4] was Active. In addition, the Activity entry in data set [2], in data set [3], in data set [5] and in data set [6] was “Not Active” throughout.
Regarding `O=C(O)c1ccc(S(=O)(=O)Nc2cc(Br)c(O)c3ccccc23)cc1`, the result in data set [1] and in data set [4] was Active. For the same molecule, the Activity result in data set [2], in data set [3], in data set [5] and in data set [6] was “Not Active” throughout.
On to `O=S(=O)(Nc1ccc(O)c(Br)c1)c1ccc(Cl)cc1`, for which the result in data set [1] and in data set [4] was inactive. The Activity entry in data set [2], in data set [3], in data set [5] and in data set [6] was “Not Active” throughout.
Take `O=S(=O)(Nc1cc(Sc2ccccc2)c(O)c2ccccc12)c1ccccc1`: the outcome in data set [1] and in data set [4] was Active. Moreover, the Activity entry in data set [2], in data set [3], in data set [5] and in data set [6] was “Not Active” each time.
`COc1cc(-c2nnc(SC3=CS(=O)(=O)c4ccccc43)o2)cc(OC)c1OC`: the outcome in data set [1] and in data set [4] was Active. For the same molecule, the Activity entry in data set [2], in data set [3], in data set [5] and in data set [6] was “Not Active” in each case.
Turning to `O=C1CC(Sc2nnc(-c3ccccc3O)o2)C(=O)N1c1ccccc1` (centres undefined), the outcome in data set [1] and in data set [4] was Active. The Activity result in data set [2], in data set [3], in data set [5] and in data set [6] was “Not Active” throughout.
With `O=S1(=O)C=C(Sc2nn(-c3ccccc3)c(=S)s2)c2ccccc21`, the outcome in data set [1] and in data set [4] was Active. Also, the Activity entry in data set [2], in data set [3], in data set [5] and in data set [6] was “Not Active” throughout.
For the molecule `CC(C)c1ccc(S(=O)(=O)Nc2ccc(O)c(Br)c2)cc1`, the outcome in data set [1] and in data set [4] was inactive. Moreover, the Activity entry in data set [2], in data set [3], in data set [5] and in data set [6] was “Not Active” in each case.
Regarding `c1ccc(C[n+]2sc(Nc3ccccc3)nc2-c2ccccc2)cc1`, the result in data set [1] and in data set [4] was Active.
For the molecule `O=C1CC(Sc2nnnn2-c2ccccc2)C(=O)N1c1ccc([N+](=O)[O-])cc1` (centres undefined), the outcome in data set [1] and in data set [4] was Active. Further, the Activity entry in data set [2], in data set [3], in data set [5] and in data set [6] was “Not Active” in each case.
For the molecule `O=[N+]([O-])c1cc(Br)c2nsnc2c1Sc1nnnn1C1CCCCC1`, the result in data set [1] and in data set [4] was Active. For the same molecule, the Activity entry in data set [2], in data set [3], in data set [5] and in data set [6] was “Not Active” each time.
For the molecule `Cc1ccc(S(=O)(=O)C2=CS(=O)(=O)c3ccccc32)cc1`, the outcome in data set [1] and in data set [4] was Active. Moreover, the Activity result in data set [2], in data set [3], in data set [5] and in data set [6] was “Not Active” each time.
For the molecule `Cc1ccc(-c2nc(Nc3ccccc3)s[n+]2CS(=O)(=O)c2ccccc2)cc1.[Cl-]`, the result in data set [1] and in data set [4] was Active. Further, the Activity result in data set [2], in data set [3], in data set [5] and in data set [6] was “Not Active” throughout.
Regarding `Cc1ccc(S(=O)(=O)C[n+]2sc(N(c3ccccc3)c3ccccc3)nc2-c2ccccc2)cc1`, the result in data set [1] and in data set [4] was inactive.
For `CSc1nsc(SC2=CS(=O)(=O)c3ccccc32)n1`, the result in data set [1] and in data set [4] was Active. The Activity result in data set [2], in data set [3], in data set [5] and in data set [6] was “Not Active” throughout.
Consider `O=S(=O)(Nc1cc(Br)c(O)c2ccccc12)c1ccc2ccccc2c1`, for which the outcome in data set [1] was inactive. Also, the Activity entry in data set [2], in data set [3], in data set [5] and in data set [6] was “Not Active” throughout. Besides, the outcome in data set [4] was Active.
On to `O=C1CC(Sc2nnc(-c3ccccc3)[nH]2)C(=O)N1c1ccc(Oc2ccccc2)cc1` (centres undefined), for which the outcome in data set [1] and in data set [4] was Active. For the same molecule, the Activity entry in data set [2], in data set [3], in data set [5] and in data set [6] was “Not Active” in each case.
On to `CC(C)c1ccc(S(=O)(=O)Nc2cc(Sc3nc[nH]n3)c(O)c3ccccc23)cc1`, for which the outcome in data set [1] and in data set [4] was Active. Further, the Activity result in data set [2], in data set [3], in data set [5] and in data set [6] was “Not Active” each time.
On to `Cn1c(Sc2ccc([N+](=O)[O-])c3nonc23)nnc1-c1ccccc1`, for which the result in data set [1] and in data set [4] was Active. The Activity result in data set [2], in data set [3], in data set [5] and in data set [6] was “Not Active” in each case.
For the molecule `COc1ccc(N2C(=O)CC(Sc3nnc(-c4ccccc4)o3)C2=O)cc1` (centres undefined), the result in data set [1] and in data set [4] was Active. Besides, the Activity entry in data set [2], in data set [3], in data set [5] and in data set [6] was “Not Active” in each case.
As for `O=[N+]([O-])c1ccc(Sc2cccc(Cl)c2)c2nonc12`, the result in data set [1] and in data set [4] was Active.
Turning to `COc1ccc(-c2nc(N)s[n+]2-c2ccccc2)cc1.[Cl-]`, the result in data set [1] and in data set [4] was Active. Further, the Activity entry in data set [2], in data set [3], in data set [5] and in data set [6] was “Not Active” each time.
Turning to `COc1ccc(Nc2nc(-c3ccc(C)cc3)[n+](Cc3ccccc3)s2)cc1.[Cl-]`, the outcome in data set [1] and in data set [4] was Active. The Activity entry in data set [2], in data set [3], in data set [5] and in data set [6] was “Not Active” each time.
For `Cc1ccc(-c2nnc(SC3CC(=O)N(c4ccc5ccccc5c4)C3=O)[nH]2)cc1` (centres undefined), the outcome in data set [1] and in data set [4] was Active. Also, the Activity entry in data set [2], in data set [3], in data set [5] and in data set [6] was “Not Active” throughout.
Take `O=C1C=CC(=O)N1c1ccc(Cl)cc1`: the result in data set [1] and in data set [4] was Active. Further, the Activity result in data set [2], in data set [3], in data set [5] and in data set [6] was “Not Active” each time.
